Results published in ChEMBL document CHEMBL5724801, “EUbOPEN Chemogenomics Library - Multiplex” (2024).
“And” between values parts separate entries of the source, which are not always exact repeats. Equal values may be shown once.

Tested on: HEK-293T
Assay: Multiplex assay against HEK293T
Type: toxicity, cell-based
Settings: human
Method in brief: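 Imaging took place on a CQ1 microscope at 37°C and 5% CO2 once compound had been added to live cells stained at seeding with Hoechst33342, BioTracker Green Microtubule Cytoskeleton Dye, MitoTracker Red and Annexin V Alexa Fluor 680. CellPathfinder machine-learning gating classed cells as Hoechst high-intensity objects or normal cells, classed normal cells as having healthy, pyknosed or fragmented nuclei, and classed pyknosed cells as mitotic or apoptotic. Tubulin, mitochondrial-mass and membrane-permeability phenotypes are per cents of the healthy-nucleus cells.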

[1] = 12 h, 1 µM, compound concentration 1 uM
[2] = 12 h, 10 µM, compound concentration 10 uM
[3] = 24 h, 1 µM, compound concentration 1 uM
[4] = 24 h, 10 µM, compound concentration 10 uM
[5] = 48 h, 1 µM, compound concentration 1 uM
[6] = 48 h, 10 µM, compound concentration 10 uM

Compound: CN1CCN2c3ccccc3Cc3ccccc3C2C1.Cl (centres undefined) [MIANSERIN HYDROCHLORIDE]
- Population Apoptotic (%) [1]: 23% and 46%
- Population Fragmented Nuclei (%) [1]: 5% and 7%
- Population Healthy Nuclei (%) [1]: 79% and 77%
- Population Hoechst High Intensity Objects (%) [1]: 5% and 10%
- Population Membrane Permeable-Phenotype (%) [1]: 0%
- Population Mitochondria Different-Phenotype (%) [1]: 36% and 63%
- Population Mitotic Cells (%) [1]: 76% and 53%
- Population Normal (%) [1]: 94% and 89%
- Population Pyknosed Nuclei (%) [1]: 14%
- Population Tubulin-Different-Phenotype (%) [1]: 21% and 17%
- Total Cell Count [1]: 338 and 376
- Population Apoptotic (%) [2]: 34% and 42%
- Population Fragmented Nuclei (%) [2]: 5%
- Population Healthy Nuclei (%) [2]: 81% and 85%
- Population Hoechst High Intensity Objects (%) [2]: 9% and 4%
- Population Membrane Permeable-Phenotype (%) [2]: 1% and 0%
- Population Mitochondria Different-Phenotype (%) [2]: 45% and 53%
- Population Mitotic Cells (%) [2]: 65% and 57%
- Population Normal (%) [2]: 90% and 95%
- Population Pyknosed Nuclei (%) [2]: 13% and 8%
- Population Tubulin-Different-Phenotype (%) [2]: 40% and 28%
- Total Cell Count [2]: 410 and 491
- Population Apoptotic (%) [3]: 22% and 26%
- Population Fragmented Nuclei (%) [3]: 9% and 10%
- Population Healthy Nuclei (%) [3]: 80%
- Population Hoechst High Intensity Objects (%) [3]: 1% and 8%
- Population Membrane Permeable-Phenotype (%) [3]: 0%
- Population Mitochondria Different-Phenotype (%) [3]: 21% and 37%
- Population Mitotic Cells (%) [3]: 77% and 73%
- Population Normal (%) [3]: 98% and 91%
- Population Pyknosed Nuclei (%) [3]: 10% and 9%
- Population Tubulin-Different-Phenotype (%) [3]: 14% and 16%
- Total Cell Count [3]: 479 and 486
- Population Apoptotic (%) [4]: 24% and 32%
- Population Fragmented Nuclei (%) [4]: 8% and 5%
- Population Healthy Nuclei (%) [4]: 77% and 84%
- Population Hoechst High Intensity Objects (%) [4]: 5% and 3%
- Population Membrane Permeable-Phenotype (%) [4]: 0%
- Population Mitochondria Different-Phenotype (%) [4]: 31% and 36%
- Population Mitotic Cells (%) [4]: 75% and 67%
- Population Normal (%) [4]: 94% and 96%
- Population Pyknosed Nuclei (%) [4]: 14% and 10%
- Population Tubulin-Different-Phenotype (%) [4]: 34% and 21%
- Total Cell Count [4]: 486 and 612
- Population Apoptotic (%) [5]: 13% and 37%
- Population Fragmented Nuclei (%) [5]: 15% and 16%
- Population Healthy Nuclei (%) [5]: 77% and 78%
- Population Hoechst High Intensity Objects (%) [5]: 1% and 3%
- Population Membrane Permeable-Phenotype (%) [5]: 1% and 0%
- Population Mitochondria Different-Phenotype (%) [5]: 15% and 18%
- Population Mitotic Cells (%) [5]: 86% and 62%
- Population Normal (%) [5]: 98% and 96%
- Population Pyknosed Nuclei (%) [5]: 6% and 4%
- Population Tubulin-Different-Phenotype (%) [5]: 9%
- Total Cell Count [5]: 812 and 761
- Population Apoptotic (%) [6]: 24% and 35%
- Population Fragmented Nuclei (%) [6]: 14%
- Population Healthy Nuclei (%) [6]: 76% and 79%
- Population Hoechst High Intensity Objects (%) [6]: 2% and 1%
- Population Membrane Permeable-Phenotype (%) [6]: 0% and 1%
- Population Mitochondria Different-Phenotype (%) [6]: 18% and 14%
- Population Mitotic Cells (%) [6]: 75% and 64%
- Population Normal (%) [6]: 97% and 98%
- Population Pyknosed Nuclei (%) [6]: 8% and 6%
- Population Tubulin-Different-Phenotype (%) [6]: 17% and 11%
- Total Cell Count [6]: 702 and 860

Compound: CN(C)c1ccnc2sc3c(=O)n(N4CCCCCC4)cnc3c12
- Population Apoptotic (%) [1]: 45% and 51%
- Population Fragmented Nuclei (%) [1]: 9% and 5%
- Population Healthy Nuclei (%) [1]: 76% and 82%
- Population Hoechst High Intensity Objects (%) [1]: 4% and 8%
- Population Membrane Permeable-Phenotype (%) [1]: 1% and 0%
- Population Mitochondria Different-Phenotype (%) [1]: 50% and 67%
- Population Mitotic Cells (%) [1]: 54% and 48%
- Population Normal (%) [1]: 95% and 91%
- Population Pyknosed Nuclei (%) [1]: 13% and 12%
- Population Tubulin-Different-Phenotype (%) [1]: 43% and 25%
- Total Cell Count [1]: 360 and 335
- Population Apoptotic (%) [2]: 36% and 59%
- Population Fragmented Nuclei (%) [2]: 4% and 9%
- Population Healthy Nuclei (%) [2]: 81% and 72%
- Population Hoechst High Intensity Objects (%) [2]: 10% and 13%
- Population Membrane Permeable-Phenotype (%) [2]: 0%
- Population Mitochondria Different-Phenotype (%) [2]: 78% and 76%
- Population Mitotic Cells (%) [2]: 63% and 40%
- Population Normal (%) [2]: 89% and 86%
- Population Pyknosed Nuclei (%) [2]: 14% and 17%
- Population Tubulin-Different-Phenotype (%) [2]: 79% and 59%
- Total Cell Count [2]: 387 and 308
- Population Apoptotic (%) [3]: 30% and 25%
- Population Fragmented Nuclei (%) [3]: 10% and 7%
- Population Healthy Nuclei (%) [3]: 76% and 84%
- Population Hoechst High Intensity Objects (%) [3]: 4% and 5%
- Population Membrane Permeable-Phenotype (%) [3]: 1% and 0%
- Population Mitochondria Different-Phenotype (%) [3]: 27% and 51%
- Population Mitotic Cells (%) [3]: 70% and 74%
- Population Normal (%) [3]: 95% and 94%
- Population Pyknosed Nuclei (%) [3]: 12% and 7%
- Population Tubulin-Different-Phenotype (%) [3]: 24% and 22%
- Total Cell Count [3]: 510 and 470
- Population Apoptotic (%) [4]: 42% and 66%
- Population Fragmented Nuclei (%) [4]: 7% and 10%
- Population Healthy Nuclei (%) [4]: 76% and 74%
- Population Hoechst High Intensity Objects (%) [4]: 8% and 13%
- Population Membrane Permeable-Phenotype (%) [4]: 0%
- Population Mitochondria Different-Phenotype (%) [4]: 80% and 75%
- Population Mitotic Cells (%) [4]: 57% and 33%
- Population Normal (%) [4]: 91% and 86%
- Population Pyknosed Nuclei (%) [4]: 16% and 15%
- Population Tubulin-Different-Phenotype (%) [4]: 71% and 53%
- Total Cell Count [4]: 428 and 359
- Population Apoptotic (%) [5]: 27% and 20%
- Population Fragmented Nuclei (%) [5]: 13% and 11%
- Population Healthy Nuclei (%) [5]: 78% and 82%
- Population Hoechst High Intensity Objects (%) [5]: 2% and 3%
- Population Membrane Permeable-Phenotype (%) [5]: 0% and 2%
- Population Mitochondria Different-Phenotype (%) [5]: 23% and 31%
- Population Mitotic Cells (%) [5]: 72% and 80%
- Population Normal (%) [5]: 97% and 96%
- Population Pyknosed Nuclei (%) [5]: 7% and 6%
- Population Tubulin-Different-Phenotype (%) [5]: 14% and 15%
- Total Cell Count [5]: 721 and 663
- Population Apoptotic (%) [6]: 70% and 57%
- Population Fragmented Nuclei (%) [6]: 15% and 11%
- Population Healthy Nuclei (%) [6]: 72% and 75%
- Population Hoechst High Intensity Objects (%) [6]: 8% and 6%
- Population Membrane Permeable-Phenotype (%) [6]: 0%
- Population Mitochondria Different-Phenotype (%) [6]: 66% and 63%
- Population Mitotic Cells (%) [6]: 29% and 42%
- Population Normal (%) [6]: 91% and 93%
- Population Pyknosed Nuclei (%) [6]: 12%
- Population Tubulin-Different-Phenotype (%) [6]: 54% and 45%
- Total Cell Count [6]: 497 and 450

Compound: CCn1cnc2c(-c3ccc(F)c(-c4ccc(S(=O)(=O)CC)cc4OC)c3)cnnc21 [DARIGABAT]
- Population Apoptotic (%) [1]: 11.84% and 26.37%
- Population Fragmented Nuclei (%) [1]: 2.08% and 6.03%
- Population Healthy Nuclei (%) [1]: 45.14% and 15.52%
- Population Hoechst High Intensity Objects (%) [1]: 0.69% and 0%
- Population Membrane Permeable-Phenotype (%) [1]: 1.54% and 0%
- Population Mitochondria Different-Phenotype (%) [1]: 30.77% and 11.11%
- Population Mitotic Cells (%) [1]: 88.16% and 73.63%
- Population Normal (%) [1]: 99.31% and 100%
- Population Pyknosed Nuclei (%) [1]: 52.78% and 78.45%
- Population Tubulin-Different-Phenotype (%) [1]: 7.69% and 16.67%
- Total Cell Count [1]: 290 and 116
- Population Apoptotic (%) [2]: 21.29% and 10%
- Population Fragmented Nuclei (%) [2]: 1.32% and 0.75%
- Population Hoechst High Intensity Objects (%) [2]: 0.44% and 0%
- Population Membrane Permeable-Phenotype (%) [2]: 0%
- Population Mitochondria Different-Phenotype (%) [2]: 28.57% and 46.15%
- Population Mitotic Cells (%) [2]: 78.71% and 90%
- Population Normal (%) [2]: 99.56% and 100%
- Population Pyknosed Nuclei (%) [2]: 67.98% and 89.55%
- Population Tubulin-Different-Phenotype (%) [2]: 40% and 69.23%
- Total Cell Count [2]: 229 and 134
- Population Apoptotic (%) [3]: 18.67% and 32.22%
- Population Fragmented Nuclei (%) [3]: 2.2% and 5.36%
- Population Hoechst High Intensity Objects (%) [3]: 0.22% and 1.75%
- Population Membrane Permeable-Phenotype (%) [3]: 1.8% and 0%
- Population Mitochondria Different-Phenotype (%) [3]: 24.46% and 31.25%
- Population Mitotic Cells (%) [3]: 81.33% and 67.78%
- Population Normal (%) [3]: 99.78% and 98.25%
- Population Pyknosed Nuclei (%) [3]: 36.56% and 80.36%
- Population Tubulin-Different-Phenotype (%) [3]: 17.63% and 6.25%
- Population Apoptotic (%) [4]: 40.69% and 29.17%
- Population Fragmented Nuclei (%) [4]: 0.43% and 1.46%
- Population Hoechst High Intensity Objects (%) [4]: 0.86% and 0%
- Population Membrane Permeable-Phenotype (%) [4]: 0% and 6.67%
- Population Mitochondria Different-Phenotype (%) [4]: 61.9% and 46.67%
- Population Mitotic Cells (%) [4]: 59.31% and 70.83%
- Population Normal (%) [4]: 99.14% and 100%
- Population Pyknosed Nuclei (%) [4]: 63.04% and 87.59%
- Total Cell Count [4]: 232 and 137
- Population Apoptotic (%) [5]: 12.68% and 27.16%
- Population Fragmented Nuclei (%) [5]: 3.42% and 2.05%
- Population Healthy Nuclei (%) [5]: 77.19% and 42.47%
- Population Hoechst High Intensity Objects (%) [5]: 0%
- Population Membrane Permeable-Phenotype (%) [5]: 3.54% and 1.61%
- Population Mitochondria Different-Phenotype (%) [5]: 36.28% and 61.29%
- Population Mitotic Cells (%) [5]: 87.32% and 72.84%
- Population Normal (%) [5]: 100%
- Population Pyknosed Nuclei (%) [5]: 19.4% and 55.48%
- Population Apoptotic (%) [6]: 55.34% and 39.62%
- Population Fragmented Nuclei (%) [6]: 1.71% and 3.1%
- Population Hoechst High Intensity Objects (%) [6]: 0.34% and 0%
- Population Membrane Permeable-Phenotype (%) [6]: 1.08% and 0%
- Population Mitochondria Different-Phenotype (%) [6]: 92.97% and 73.68%
- Population Mitotic Cells (%) [6]: 44.66% and 60.38%
- Population Normal (%) [6]: 99.66% and 100%
- Population Pyknosed Nuclei (%) [6]: 35.15% and 82.17%
- Total Cell Count [6]: 294 and 129
